Assay outcomes: PubChem BioAssay, several laboratories
Hits are enriched below; roughly 1.5% of the tested compounds scored in any of these assays.
GASC-1 inh: inhibitors of human GASC-1 (JMJD2C) demethylase. Q9H3R0. GST-JMJD2C(1-420) H3K9me3 demethylation, DELFIA europium. inhibition, % at 2.35 µM. hit rate 0.069% among 330,000. AID 2099;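 active = more than half of a compound's replicate wells show inhibition beyond 50%, single wells judged on their own value; inconclusive = some, but no more than half, of replicates pass 50% inhibition; inactive = no replicate passes 50% inhibition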;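 note: signal counts dimethyl H3K9 product captured on neutravidin plate; 0% = median of DMSO wells and 100% = 0.3 times that DMSO median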
GalR3 antag: human GalR3 antagonism. O60755. HEK293 GalR3-CNG cAMP membrane potential fluorescence; galR3 body fused to GalR1 C-terminus. inhibition, % at 3 µM. hit rate 0.44% among 360,000. AID 651719;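 active = inhibition above the screen-wide average plus 3 SD, cut at about 13% in these data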;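 note: forskolin and galanin both at EC90 stimulate the cells; cAMP rise reported by CNG channel membrane potential dye signal; 0% = forskolin plus galanin with DMSO and 100% = forskolin alone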
Target sequence (O60755 1-299 limits assumed): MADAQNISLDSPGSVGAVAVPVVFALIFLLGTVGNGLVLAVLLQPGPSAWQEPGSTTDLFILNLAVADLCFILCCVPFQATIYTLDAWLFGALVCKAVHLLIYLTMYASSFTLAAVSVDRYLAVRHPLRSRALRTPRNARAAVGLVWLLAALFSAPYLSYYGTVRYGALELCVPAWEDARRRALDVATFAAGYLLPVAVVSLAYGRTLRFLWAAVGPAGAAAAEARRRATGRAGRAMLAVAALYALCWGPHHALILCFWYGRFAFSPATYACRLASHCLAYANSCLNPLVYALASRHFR
NR2E3 ag-1: agonists of human NR2E3 nuclear receptor; CHO-S Gal4-NCOR/VP16-NR2E3 two-hybrid, luciferase; hit rate 0.35% among 360,000; AID 602229; inhibition of corepressor binding, % at 3.98 µM;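 active = inhibition above the mean of all tested compounds plus 3 SD, cut at about 70% in these data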;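 note: 0% = DMSO with NR2E3 transfected cells and 100% = cells lacking NR2E3 construct; higher means lower luciferase signal from less NR2E3 corepressor binding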
Target sequence (Q9Y5X4 whole entry, looked up, the tested form may be a part): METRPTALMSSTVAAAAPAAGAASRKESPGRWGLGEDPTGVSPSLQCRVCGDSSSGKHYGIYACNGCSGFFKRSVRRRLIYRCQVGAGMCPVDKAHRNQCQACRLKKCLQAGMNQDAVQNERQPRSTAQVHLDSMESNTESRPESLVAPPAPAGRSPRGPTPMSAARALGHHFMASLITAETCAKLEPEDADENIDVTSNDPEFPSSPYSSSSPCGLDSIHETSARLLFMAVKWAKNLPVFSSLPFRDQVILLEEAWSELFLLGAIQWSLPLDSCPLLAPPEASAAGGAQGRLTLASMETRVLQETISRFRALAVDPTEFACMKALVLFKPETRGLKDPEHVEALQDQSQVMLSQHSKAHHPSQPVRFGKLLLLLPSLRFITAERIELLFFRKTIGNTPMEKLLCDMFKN
697 NFkB inh: inhibitors of the PMA/ionomycin-induced NF-kB reporter in 697 B cells; AID 435022; inhibition, % at 4 µM; hit rate 0.33% among 330,000; 697 B-cell NF-kB luciferase reporter, 16 h; in the data active = inhibition above about 35%
Jurkat NFkB inh: lowers PMA/ionomycin-induced NF-kB signal in Jurkat cells; PMA/ionomycin-induced NF-kB luciferase reporter, luminescence; inhibition, % at 4 µM; hit rate 0.53% among 330,000; AID 435003; in the data active = inhibition above about 50%
NR2E3 ag-2: agonists of human nuclear receptor NR2E3; Q9Y5X4; GST-NR2E3/biotin-RetCOR TR-FRET, 1536-well; inhibition of corepressor binding, % at 4.78 µM; hit rate 0.12% among 320,000;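 active = percent inhibition above the cutoff of mean plus 3 SD of all tested compounds, set per screening campaign, cut at about 20% in these data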;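 note: 0% = DMSO wells and 100% = biotin wells as full block of FRET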
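Material – GST-tagged NR2E3 plus biotinylated RetCOR corepressor · Quantity – NR2E3 fusion 1.35 nM · Times – 5 h incubation at 4 °C · Medium – pH 7.5 Tris-based buffer · Technique – TR-FRET, Eu(K)-anti-GST donor, streptavidin-D2 acceptor, ex 340, em 617/671 nm · Benchmarks – high control biotin, low control 0.6% DMSO · Format – 1536-well plates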
697 NFkB conf: inhibitors of the PMA/ionomycin-induced NF-kB reporter in 697 B cells, retest | shares compounds with 697 NFkB inh | 697 B-cell NF-kB luciferase, 16 h | inhibition, % at 4 µM | hit rate 35% among 2,000 | AID 449746; in the data active = inhibition mostly above about 28%, no sharp cut-off; inactive = mostly below about 22%
The depositor's hits bear a star; i = inactive; ? = inconclusive; / = no result given.

SMILES | GASC-1 inh | GalR3 antag | NR2E3 ag-1 | 697 NFkB inh | Jurkat NFkB inh | NR2E3 ag-2 | 697 NFkB conf
Cc1ccccc1NC(=O)CCc1c(C)nn(-c2ccc(N3CCCCC3)nn2)c1C | 32.3 | -6.5 | 0.7 | -29.7 | -11.8 | -0.5 | /
CC(=O)c1cccc(NC(=O)CSc2nnnn2C2CCCC2)c1 | -11.3 | -6.9 | -16.1 | -3.6 | 7.2 | / | /
CC(C)CN(C(=O)c1cc(=O)[nH]c2ccccc12)c1c(N)n(Cc2ccccc2)c(=O)[nH]c1=O | -4.9 | -0.8 | 4.0 | -14.6 | 14.1 | -2.7 | /
COc1ccc(OC)c(NC(=O)C2CCN(c3cc(-c4ccccc4)nc4ncnn34)CC2)c1 | -3.4 | -2.2 | 9.1 | 23.7 | 24.8 | -3.0 | /
CCOc1ccc(OCCC(=O)NNC(=O)c2cc(OC)c(OC)c(OC)c2)cc1 | 19.8 | -1.3 | -25.8 | 19.5 | -11.1 | 3.2 | /
CC1Cc2ccccc2N1S(=O)(=O)c1cnc(Cl)c(Br)c1 (stereo not drawn) | 0.4 | 7.2 | 9.5 | 39.8* | 14.3 | 0.2 | 35.5*
Cn1c(=O)c2c(SCC(=O)Nc3ccccc3F)nc(-c3ccccc3F)nc2n(C)c1=O | -3.9 | -1.4 | -1.7 | 47.6* | 7.2 | 0.4 | 12.2*
CCC(=O)Nc1ccc2oc(-c3cccc(C)c3)nc2c1 | / | -2.2 | -133.0 | -317.0 | -126.6 | 0.5 | -395.4
C1CCN(c2c3c(nc4nnnn24)CCCC3)CC1 | 3.6 | -2.3 | -13.4 | 12.2 | 4.6 | 5.0 | /
O=C(Nc1ccc(F)cc1)C1CCC(CNc2c(N3CCCCC3)c(=O)c2=O)CC1 (stereo not drawn) | -5.9 | -2.9 | 15.1 | 38.3* | -0.8 | -1.7 | 16.2
Cc1ccc(Nc2nc(NCc3ccco3)c3ccccc3n2)cc1 | -40.9 | -10.8 | 9.7 | -283.1 | -51.3 | 1.1 | -252.7
CC(Oc1cccnc1[N+](=O)[O-])C(=O)N1CCc2ccccc21 (stereo not drawn) | 8.1 | -4.8 | 17.0 | -1.1 | -5.3 | / | /
CCCCCC1=CCC/C1=N\NC(=O)c1ccc2c(c1)OCO2 | -5.0 | 4.7 | -44.8 | 13.4 | -1.1 | 0.3 | /
CCC1CCCCN1C(=O)NC(=O)c1ccccc1 (stereo not drawn) | 2.0 | -0.2 | -11.9 | 10.9 | 0.8 | -0.8 | /
Cc1noc(COc2ccccc2OCC(N)=O)c1Cl | 7.3 | -0.1 | -13.1 | 37.5* | -3.2 | -2.2 | 25.5
Cc1ccc(-c2cc3nc(C)cc(NCc4ccco4)n3n2)cc1 | 2.8 | -2.6 | -94.1 | -255.9 | -130.4 | 1.0 | -238.3
COc1cc(C)ccc1OCC(=O)OCC(=O)c1[nH]c(C)c(C(C)=O)c1C | 8.7 | -3.9 | -18.6 | -0.4 | -3.4 | / | /
COC(=O)c1cc(OC)c(OC)cc1NC(=S)N1CCN(c2ccccc2)CC1 | -3.5 | -5.9 | -18.4 | 16.6 | 16.9 | -1.4 | /
Cc1csc2nc(COC(=O)CNC(=O)c3ccc(Cl)cc3)cc(=O)n12 | -9.4 | 3.5 | 15.6 | 0.2 | 3.6 | -2.7 | /
NC(=Nc1c([N+](=O)[O-])cnc2ccccc12)N1CCOCC1 | / | -8.9 | 4.2 | / | / | / | /
Cc1nn(-c2ccc(N3CCCCC3)nn2)c(C)c1CCC(=O)Nc1ccccc1F | -3.4 | -7.9 | -19.1 | 51.4* | -37.5 | -5.4 | 47.8*
COC(=O)c1ccccc1NC(=O)c1ccc(-c2ccc(Br)cc2)o1 | 10.5 | 0.1 | -12.4 | -367.2 | 6.6 | -0.8 | -286.4
COc1ccc(NC(=O)COC(=O)CCC2CCCC2)c(OC)c1 | -1.8 | 0.3 | -10.5 | 16.0 | 3.6 | / | /
COC(=O)C1=C(C)N(c2ccc(Cl)cc2)/C(=C/c2ccc(O)cc2)C1=O | 1.6 | -1.4 | 2.8 | 35.7* | 16.1 | -3.6 | 28.8
COc1cc(/C=C2\CC/C(=C\c3cc(OC)c(OC)c(OC)c3)C2=O)cc(OC)c1OC | -3.4 | -4.7 | -3.6 | 25.6 | 18.2 | -0.4 | /
SMILES | GASC-1 inh | GalR3 antag | NR2E3 ag-1 | 697 NFkB inh | Jurkat NFkB inh | NR2E3 ag-2 | 697 NFkB conf
CCOC(=O)COc1cccc2c(=O)n(CC(=O)N3CCCCC3)ccc12 | 8.9 | -5.3 | 0.4 | 12.2 | -4.1 | 2.0 | /
CCN1CCN(C(=S)Nc2ccc3nc4n(c(=O)c3c2)CCCCC4)CC1 | 5.5 | 1.4 | -8.0 | -1.4 | -1.8 | 1.0 | /
COc1ccc(-c2ccc(C)cc2)cc1[C@H]1[C@H]2C=CC[C@@H](C)[C@@H]2C(=O)N1Cc1ccccc1 | -8.6 | -4.8 | -35.4 | 41.3* | 14.3 | 1.3 | 49.3*
O=C(NCCc1ccccc1Cl)[C@@H]1CCCN1C(=O)[C@@H](NS(=O)(=O)c1ccc(F)cc1F)C1CCCCC1 | / | -1.0 | / | / | / | / | /
CC(=O)Nc1ccc(NC2CCCCC2NS(=O)(=O)c2ccccc2)cc1 (stereo not drawn) | 6.6 | -2.6 | -8.8 | 18.2 | 16.3 | 0.3 | /
O=C(C1CCC1)N1CCc2cc(S(=O)(=O)Nc3ccc4c(c3)OCCO4)ccc21 | 27.8 | -3.5 | 41.0 | -41.2 | 20.8 | 0.6 | /
Cc1cc(Oc2ccc(C#N)cc2)nc(NCc2ccccc2)n1 | 3.9 | -3.4 | 32.7 | -31.8 | -1.0 | 0.3 | /
COc1ccc(NC(=O)c2cc3c(Cl)nc4ccccc4c3s2)cc1OC | -0.4 | 1.1 | -18.3 | 43.6* | 10.7 | 1.9 | 39.2*
O=C(NC1=NCCS1)c1ccc(Cl)c(Cl)c1 | -7.3 | -9.2 | -60.1 | -254.5 | -147.0 | 2.4 | -186.3
CCc1ccc(-c2cc(C)no2)cc1S(=O)(=O)N1CCN(c2ccccc2OC)CC1 | -11.6 | -1.4 | -3.3 | -14.6 | 17.2 | -0.1 | /
Cc1ccnc(NC(=O)CNC(=O)c2cccs2)c1 | -0.2 | -4.4 | -14.1 | 12.6 | -5.9 | 0.0 | /
Cc1oc(-c2ccc(-c3ccccc3)cc2)nc1CN(C)C1CCOC1 (stereo not drawn) | 5.4 | -7.4 | -151.5 | -311.1 | -50.7 | -0.7 | -338.5
COc1ccc(-c2nn(C)c3sc(C(=O)N4CCOCC4)cc23)cc1OC | -3.7 | 0.2 | 9.8 | 36.8* | 15.9 | -1.1 | 3.7
Cc1nn2cc(-c3ccc(-c4ccccc4)cc3)nc2s1 | 12.3 | -6.0 | -119.7 | -330.9 | -107.3 | 0.9 | -328.5
COCCCN1C(=O)c2ccc(C(=O)OCC(=O)NCCc3ccccc3)cc2C1=O | 9.2 | -5.5 | 21.1 | 3.8 | -1.7 | 1.2 | /
Clc1cccc(-c2cc3nc4c(c(NCc5ccco5)n3n2)CCCC4)c1 | 8.2 | -0.8 | -170.3 | -326.8 | -111.0 | 2.0 | -346.6
CCOC(=O)N1CCN(C(=O)C[C@H]2C[C@@]3(C(=O)OC)C(=C[C@H](C(C)(C)C)O[C@@H]3C)N(Cc3ccc4c(c3)OCO4)C2=O)CC1 | / | -1.1 | / | / | / | / | /
Cc1ccc(-c2nn3c(C)nnc3c3ccccc23)cc1S(=O)(=O)N1CCN(CCO)CC1 | 9.5 | 1.6 | -14.9 | 36.6* | -16.4 | 0.2 | 36.5*
CCNC(=S)NNc1nc(N2CCCCC2)nc(N2CCOCC2)n1 | 32.5 | -4.4 | -5.0 | -2.3 | -4.3 | 3.1 | /
CN(CCO)c1nc(N)c2c(N)nc3c(c2c1C#N)CC(=O)N3C1CCCC1 | 5.8 | / | / | -29.7 | 15.8 | -0.6 | /
Cc1ccc(Nc2nc(=O)c3cccnc3s2)c(Br)c1 | 4.7 | 0.1 | -9.2 | -282.6 | 7.6 | 1.5 | -253.6
